Test results reported in ChEMBL document CHEMBL3352511, “Pyrrole-3-carboxamides as potent and selective JAK2 inhibitors” (Bioorg Med Chem, 2014).

Assays:
Mus musculus = assay: Toxicity in human SET2 cells xenografted SCID mouse assessed as reversible body weight loss at 15 mg/kg, po bid for 10 consecutive days; assay type: organism-based; parameters: dose 15 mg/kg, route oral; details: in vivo
Outline: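 SET-2 xenografts (10^7 cells s.c.) in irradiated female SCID mice, seven per study, dosed orally from 100-200 mm³ tumours, with 0.5% methocel vehicle controls. Body weight loss recorded at end of treatment.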

[1] = target: Dual specificity protein kinase CLK2 (Homo sapiens) (UniProt P49760); assay: Inhibition of human CLK2 at 0.1 uM
Outline: (§1)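 KINOMEscan active-site-directed competition binding panel of 442 human kinases, compound tested at 0.1 µM. Primary screen results expressed as % Ctrl, where lower values mean stronger binding.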

[2] = Antitumor activity against human SET2 cells xenografted in SCID mouse assessed as tumor growth inhibition at 50 mg/kg, po bid administered as 5 days on 5 days off for 3 cycles; assay type: functional; details: SET-2, 120 h, read-out: TGI
Outline: (§2)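 Female SCID mice, 5–6 weeks old, given 200 Rads whole-body gamma irradiation, then inoculated s.c. with 10^7 SET-2 cells. Dosing by mouth started at 100-200 mm³ tumours; controls received vehicle (0.5% methocel). Seven animals per study.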

[3] = target: T1, Serine/threonine-protein kinase TAO1 (Homo sapiens) (UniProt Q7L7X3); assay: Inhibition of human TAOK1 at 0.1 uM; outline: as §1
T1 sequence (whole entry): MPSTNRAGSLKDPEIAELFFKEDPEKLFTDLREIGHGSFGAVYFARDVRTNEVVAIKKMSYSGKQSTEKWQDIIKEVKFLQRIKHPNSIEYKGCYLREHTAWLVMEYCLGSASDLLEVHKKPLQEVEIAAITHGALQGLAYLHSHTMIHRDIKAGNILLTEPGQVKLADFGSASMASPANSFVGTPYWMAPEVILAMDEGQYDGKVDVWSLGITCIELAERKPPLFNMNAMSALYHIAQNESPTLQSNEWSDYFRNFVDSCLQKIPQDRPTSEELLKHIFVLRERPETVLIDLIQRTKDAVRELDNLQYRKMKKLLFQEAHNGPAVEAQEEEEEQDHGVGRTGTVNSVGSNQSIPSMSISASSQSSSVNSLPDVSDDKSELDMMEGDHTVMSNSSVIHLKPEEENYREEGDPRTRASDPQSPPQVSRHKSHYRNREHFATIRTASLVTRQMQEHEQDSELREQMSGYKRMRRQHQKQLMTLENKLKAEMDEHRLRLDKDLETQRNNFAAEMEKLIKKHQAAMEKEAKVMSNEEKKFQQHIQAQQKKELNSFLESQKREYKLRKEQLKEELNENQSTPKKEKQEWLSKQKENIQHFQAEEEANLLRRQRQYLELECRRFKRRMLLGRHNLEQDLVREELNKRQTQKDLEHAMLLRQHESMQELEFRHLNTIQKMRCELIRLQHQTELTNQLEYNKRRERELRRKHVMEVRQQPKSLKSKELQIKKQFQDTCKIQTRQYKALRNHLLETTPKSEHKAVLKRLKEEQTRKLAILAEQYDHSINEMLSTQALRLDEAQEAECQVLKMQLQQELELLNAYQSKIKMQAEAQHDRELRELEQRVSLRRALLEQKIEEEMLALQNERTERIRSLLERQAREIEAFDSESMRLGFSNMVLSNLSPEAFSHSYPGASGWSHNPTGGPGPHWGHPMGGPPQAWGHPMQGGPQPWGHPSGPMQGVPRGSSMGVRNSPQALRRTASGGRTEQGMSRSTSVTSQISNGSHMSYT

[4] = Oral bioavailability in Balb nu/nu mouse at 10 mg/kg; assay type: ADME, organism-based; details: in vivo
Outline: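 Overnight-fasted male Nu/Nu mice, single oral dose in 0.5% methocel, three mice. Saphenous vein blood taken at predose, 0.083, 0.5, 1, 6 and 24 h. Plasma obtained by centrifugation at 10,000g, 3 min, 4 °C, stored at -80 °C, then analysed by LC/MS/MS.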

[5] = target: Dual specificity tyrosine-phosphorylation-regulated kinase 1B (Homo sapiens) (UniProt Q9Y463); assay: Inhibition of human DYRK1B at 0.1 uM; outline: as §1
[6] = Antitumor activity against human SET2 cells xenografted in SCID mouse assessed as tumor growth inhibition at 30 mg/kg, po bid for 10 consecutive days; assay type: functional; details: SET-2, read-out: TGI; outline: as §2
A2780 = assay: Antiproliferative activity against human A2780 cells after 72 hrs by Cell Titer-Glo assay; assay type: functional, cell-based; details: A2780, 72 h

Dual specificity tyrosine-phosphorylation-regulated kinase 1B (Homo sapiens), sequence (Q9Y463 whole entry, looked up): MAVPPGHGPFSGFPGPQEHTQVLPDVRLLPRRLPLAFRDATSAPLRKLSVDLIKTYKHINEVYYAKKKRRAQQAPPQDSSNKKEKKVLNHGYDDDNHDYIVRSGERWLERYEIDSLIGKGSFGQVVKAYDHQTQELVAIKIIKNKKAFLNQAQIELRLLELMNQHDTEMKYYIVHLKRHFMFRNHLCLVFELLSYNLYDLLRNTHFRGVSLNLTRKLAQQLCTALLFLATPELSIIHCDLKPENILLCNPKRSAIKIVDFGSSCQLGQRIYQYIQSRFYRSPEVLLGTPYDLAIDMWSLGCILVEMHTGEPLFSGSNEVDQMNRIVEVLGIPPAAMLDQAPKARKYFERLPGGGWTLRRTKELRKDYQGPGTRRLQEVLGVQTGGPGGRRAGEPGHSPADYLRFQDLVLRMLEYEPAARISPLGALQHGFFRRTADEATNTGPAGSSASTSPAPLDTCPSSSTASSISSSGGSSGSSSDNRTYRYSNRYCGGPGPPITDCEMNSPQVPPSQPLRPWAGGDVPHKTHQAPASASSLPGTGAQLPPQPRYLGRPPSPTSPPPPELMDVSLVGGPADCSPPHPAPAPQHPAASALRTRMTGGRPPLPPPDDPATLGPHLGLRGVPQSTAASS
Dual specificity protein kinase CLK2 (Homo sapiens), sequence (P49760 whole entry, looked up): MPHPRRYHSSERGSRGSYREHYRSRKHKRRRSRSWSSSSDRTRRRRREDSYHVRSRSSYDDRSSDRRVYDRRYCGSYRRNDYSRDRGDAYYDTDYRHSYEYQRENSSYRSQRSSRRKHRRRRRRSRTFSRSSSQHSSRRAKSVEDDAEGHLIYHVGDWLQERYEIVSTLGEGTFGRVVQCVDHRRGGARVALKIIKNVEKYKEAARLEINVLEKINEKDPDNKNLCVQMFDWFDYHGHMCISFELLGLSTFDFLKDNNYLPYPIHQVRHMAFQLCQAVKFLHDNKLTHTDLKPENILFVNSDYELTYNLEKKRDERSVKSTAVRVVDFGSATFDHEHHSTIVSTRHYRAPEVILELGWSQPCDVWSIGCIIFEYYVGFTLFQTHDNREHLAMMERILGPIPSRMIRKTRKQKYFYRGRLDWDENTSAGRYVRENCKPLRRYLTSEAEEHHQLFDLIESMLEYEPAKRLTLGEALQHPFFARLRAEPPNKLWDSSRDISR

Work on `NC(=O)c1cc(-c2ccnc(N)n2)[nH]c1-c1cc(C(F)(F)F)ccc1Cl` yielded an Activity (Mus musculus) of 2%, an inhibition [1] of 1% and an inhibition in vivo at 50 mg/kg [2] of 95%. For the same compound, the inhibition [3] was 1%, the bioavailability [4] was 31% and the inhibition [5] was 1%. It also gave an inhibition in vivo at 30 mg/kg [6] of 71% and an IC50 (A2780) of 1470 nM.
